Laboratory results as given in ChEMBL document CHEMBL1129793, “Quantitative structure-activity relationships for the in vitro antimycobacterial activity of pyrazinoic acid esters” (J Med Chem, 1996).

Legend:
[1] = T1/2 in equine serum; assay type: ADME, organism-based, Equus caballus; details: horse
In short: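 Ester from a 1 mg/mL stock was mixed with 5% aqueous equine serum in 0.01 M KH2PO4, pH 7.2. Remaining ester was measured by isocratic reverse-phase HPLC (80% acetonitrile/20% 0.1 M sodium acetate, pH 5.0), with UV detection at 265 nm against a standard curve. Half-life is the time to 50% conversion to the acid.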

[2] = Partition coefficient (logP); assay type: physicochemical; details: octanol/water
Mycobacterium avium [3] = assay: In vitro activity against Mycobacterium avium (MAC-101).; assay type: functional
In short: (§1)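 Broth macrodilution MIC. Cultures were grown in modified Middlebrook 7H10 broth (agar and malachite green omitted) with 10% OADC and 0.05% Tween 80, shaken at 37 °C for 3 days, then diluted in 7H10 broth to 1 Klett unit/mL. Test agents were dissolved in water or DMSO and filter-sterilised, then serially diluted 2-fold in 7H10 broth at pH 5.8. Tubes were shaken at 37 °C for 7–10 days, with a drug-free control. MIC was the lowest concentration with no visible turbidity, expressed in mmol/L.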

[4] = system: Mycobacterium tuberculosis; assay: In vitro activity against Mycobacterium tuberculosis (ATCC 27294); assay type: functional; in short: as §1
[5] = system: Mycobacterium tuberculosis; assay: In vitro activity against Mycobacterium tuberculosis (ATCC 35801); assay type: functional; in short: as §1
[6] = system: Mycobacterium tuberculosis; assay: In vitro activity against Mycobacterium tuberculosis (ATCC 35828); assay type: functional; in short: as §1
Mycobacterium avium [7] = assay: In vitro activity against Mycobacterium avium (ATCC 49601).; assay type: functional; in short: as §1
Mycobacterium kansasii = assay: in vitro activity against Mycobacterium kansasii (SWK).; assay type: functional
In short: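 M. kansasii clinical isolate SWK was grown 3 days at 37 °C with shaking in modified Middlebrook 7H10 broth with 10% OADC and 0.05% Tween 80, then diluted. It was tested in serial 2-fold dilutions in 7H10 broth at pH 5.8, shaken at 37 °C for 7–10 days, with a drug-free control. MIC was the lowest concentration giving no visible turbidity, expressed in mmol/L.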

| SMILES | half-life [1] | logP [2] | Log 1/MMIC (Mycobacterium avium [3]) | Log 1/MMIC [4] | Log 1/MMIC [5] | Log 1/MMIC [6] | Log 1/MMIC (Mycobacterium avium [7]) | Log 1/MMIC (Mycobacterium kansasii) |
| --- | --- | --- | --- | --- | --- | --- | --- | --- |
| CCCCCCCC(C)(CCCCC)OC(=O)c1cnc(Cl)cn1 (stereo not drawn) | 52.8 h | 6.96 | 0.744 | 2.249 | 1.948 | 1.647 | 0.744 | – |
| CCCCCCCC(C)OC(=O)c1cnc(Cl)cn1 (stereo not drawn) | 0.5 h | 4.14 | 0.949 | 2.455 | 2.756 | 2.153 | 0.949 | 3.977 |
| CCCCOC(=O)c1cnc(Cl)cn1 | 0.0917 h | 2.21 | 0.526 | 2.934 | 3.633 | 2.633 | 0.225 | 2.33 |
| CCCCCCCCC(C)(CCCC)OC(=O)c1cnc(Cl)cn1 (stereo not drawn) | 19 h | 7.05 | 0.744 | – | – | 1.647 | 0.744 | 1.346 |
| CCCCCCCCCCOC(=O)c1cnccn1 | 0.0133 h | 4.58 | 0.917 | 2.723 | 3.024 | 3.024 | 1.519 | 3.723 |
| CCCCCCCCCCOC(=O)c1cnc(F)cn1 | 0.0667 h | 5.08 | 0.946 | 2.15 | 1.849 | 1.849 | 0.946 | 2.451 |
| CCCCCCCCCOC(=O)c1cnc(C)cn1 | 0.0167 h | 4.46 | 0.616 | 2.422 | 2.422 | – | 0.917 | 2.121 |
| CC(C)COC(=O)c1cnc(Cl)cn1 | 0.197 h | 1.97 | 0.526 | 2.031 | 2.934 | 2.031 | 0.526 | 2.33 |
| CCCCCCCCC(C)(C)OC(=O)c1cnc(Cl)cn1 | 15.9 h | 5.51 | 0.388 | 1.592 | 2.796 | 1.592 | 0.388 | 2.194 |
| CCCCCCC(C)(C)OC(=O)c1cnc(Cl)cn1 | 8.5 h | 4.39 | 0.648 | 3.057 | 1.852 | 3.057 | 0.648 | 2.455 |
| CCCCCCC(C)(CCCCCC)OC(=O)c1cnc(Cl)cn1 | 18 h | 7.08 | 0.744 | 3.152 | 2.851 | 2.851 | 1.346 | 2.249 |
| CCCCCC(C)OC(=O)c1cnc(Cl)cn1 (stereo not drawn) | 0.27 h | 3 | 0.904 | 3.631 | 2.711 | 3.631 | 0.904 | 3.313 |
| CCCCCCCCCC(C)(C)OC(=O)c1cnc(Cl)cn1 | 15 h | 6.01 | 0.106 | 1.611 | 2.514 | 1.31 | 0.106 | 2.815 |
| CCCCCC(C)(CCCCC)OC(=O)c1cnc(Cl)cn1 | 6 h | 5.82 | 0.708 | – | – | 1.31 | 0.708 | 1.611 |
| CCCCCCC(C)(CCCC)OC(=O)c1cnc(Cl)cn1 (stereo not drawn) | 10.8 h | 5.93 | 0.106 | – | 1.611 | 1.31 | 0.106 | 1.912 |
| CCCCCCCCC(CC)OC(=O)c1cnc(Cl)cn1 (stereo not drawn) | 0.15 h | 5.99 | 0.087 | 3.097 | 2.495 | 2.495 | 0.087 | 3.398 |
| CCCCCC(C)(CCCC)OC(=O)c1cnc(Cl)cn1 (stereo not drawn) | 6.5 h | 5.3 | 0.087 | 1.893 | 1.592 | – | 0.087 | 1.291 |
